Bioassay records deposited in PubChem by several laboratories.
A selection: hits, their analogues and other compounds. The true share with any hit is near 1.5%.
PG9 Ab binder – binders of HIV-1 gp120 antibody PG9, primary screen, biochemical, TR-FRET | HIV-1 gp120 / PG9 antibody interaction | TR-FRET gp120-PG9 antibody binding | inhibition, % at 6.7 µM | actives 0.43% (n = 360,000); in the data active = inhibition above about 8.5%
NR2E3 ag-1 – NR2E3 agonists in two-hybrid cells, primary screen, cell-based, luminescence, CHO-S, Gal4-NCOR/VP16-NR2E3. Photoreceptor-specific nuclear receptor (Homo sapiens), Q9Y5X4. luciferase. inhibition of corepressor binding, % at 3.98 µM. actives 0.35% (n = 360,000). AID 602229, 2012;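 active = inhibition above the mean of all tested compounds plus 3 SD, cut at about 70% in these data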;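 also: higher means lower luciferase signal from less NR2E3 corepressor binding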
NR2E3 ag-2 – inhibitors of NR2E3-RetCOR corepressor binding, primary screen, NR2E3 agonist project, biochemical, TR-FRET, GST-NR2E3, biotin-RetCOR; AID 2300, 2010; inhibition of corepressor binding, % at 4.78 µM; Photoreceptor-specific nuclear receptor (Homo sapiens), Q9Y5X4; actives 0.12% (n = 320,000); 1536-well;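 active = percent inhibition above the cutoff of mean plus 3 SD of all tested compounds, set per screening campaign, cut at about 20% in these data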
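Material: NR2E3–RetCOR corepressor complex / Amount: 1.35 nM GST-NR2E3 / Medium: Tris pH 7.5 / Compound: single nominal compound dose of 4.8 µM / Incubation: 5 h at 4 °C / Technique: TR-FRET, Eu(K)-anti-GST donor, streptavidin-D2 acceptor, ex 340, em 617/671 nm / Read-out basis: percent loss of FRET ratio relative to control wells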
NR1D1 modulator – modulators of Rev-erb alpha DNA binding, primary screen, biochemical, FITC-DNA, fluorescence polarization, uHTS. Nuclear receptor subfamily 1 group D member 1 (Homo sapiens), P20393. Rev-erbα–FITC-DNA binding, 90 min. activity, % at 10 µM. actives 0.79% (n = 370,000);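 active = activity above about 14%, limit read from the data; passing the limit was not always enough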
Target sequence (P20393 whole entry, looked up): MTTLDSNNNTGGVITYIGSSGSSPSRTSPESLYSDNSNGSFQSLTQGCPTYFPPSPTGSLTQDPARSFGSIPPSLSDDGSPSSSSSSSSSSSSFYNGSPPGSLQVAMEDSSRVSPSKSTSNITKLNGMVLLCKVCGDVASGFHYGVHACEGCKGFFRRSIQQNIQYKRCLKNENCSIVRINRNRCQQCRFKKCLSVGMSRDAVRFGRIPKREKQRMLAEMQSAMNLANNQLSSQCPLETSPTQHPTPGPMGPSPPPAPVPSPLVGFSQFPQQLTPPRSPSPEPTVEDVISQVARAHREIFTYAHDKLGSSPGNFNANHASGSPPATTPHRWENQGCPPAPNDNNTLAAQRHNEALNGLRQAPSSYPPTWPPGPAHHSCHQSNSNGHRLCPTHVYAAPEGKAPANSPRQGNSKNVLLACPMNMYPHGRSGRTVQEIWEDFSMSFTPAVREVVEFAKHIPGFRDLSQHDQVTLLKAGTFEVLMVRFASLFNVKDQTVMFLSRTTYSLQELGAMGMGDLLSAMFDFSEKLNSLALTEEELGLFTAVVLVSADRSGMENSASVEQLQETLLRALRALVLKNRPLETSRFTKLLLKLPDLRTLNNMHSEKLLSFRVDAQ
PG9 binder conf – binders of anti-gp120 antibody PG9, confirmation, biochemical, TR-FRET. AID 651571, 2012. actives 90% (n = 1,500). TR-FRET PG9 antibody binding. inhibition, % at 6.7 µM. shares compounds with PG9 Ab binder; in the data active = inhibition above about 9%
PGV04 Ab binding – binders of control antibody PGV04, counter-screen for PG9 antibody binder project, biochemical, TR-FRET, distinct HIV envelope site. inhibition, % at 6.7 µM. shares compounds with PG9 Ab binder. actives 95% (n = 1,500). TR-FRET PGV04 antibody-gp120 binding. AID 651604, 2012; in the data active = inhibition above about 9.5%
PG9 binder DR – small-molecule binders of antibody PG9, dose response, biochemical, TR-FRET, HIV-1 gp120 antibody | shares compounds with PG9 Ab binder | TR-FRET PG9 antibody-gp120 binding inhibition | IC50, µM | 95 tested, under 10 active | AID 651848, 2012; in the data active = IC50 below about 10 µM
PGV04 binding DR – binders of control antibody PGV04, dose response, counter-screen for PG9 antibody binder project, biochemical, TR-FRET, distinct HIV envelope site; actives 20% (n = 95); IC50, µM; shares compounds with PG9 Ab binder; TR-FRET binding to control antibody PGV04
PG126 DR counter – binders of control antibody PG126, dose response, counter-screen for PG9 antibody binder project, biochemical, TR-FRET, distinct HIV envelope site | shares compounds with PG9 Ab binder | TR-FRET binding to antibody PG126, counterscreen | IC50, µM | actives 20% (n = 95)
NR1D1 mod conf – modulators of Rev-erb alpha DNA binding, confirmation, biochemical, FITC-DNA, fluorescence polarization, single point. shares compounds with NR1D1 modulator. 90 min. AID 1259319, 2017. activation, % at 25 µM. actives 61% (n = 3,000);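 active = activation at or above a set limit, or at least 3 SD above the negative control mean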
RORg DNA counter – modulation of RORgamma DNA binding, dose response, counter-screen for Rev-erb alpha modulator project, biochemical, fluorescence polarization, FITC-DNA; shares compounds with NR1D1 modulator; purified RORgamma protein-FITC-DNA binding; IC50, µM; actives 8% (n = 910);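 active = Compounds whose fitted half-maximal concentration for disrupting protein-DNA binding is below 10 micromolar; the record names Rev-erb in its text, so the target is in doubt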
Numbers stand for hits; n = inactive; x = not tested or not shown. Rule as the data show it, unless noted: active = IC50 below about 9 µM; inactive = the rest.

SMILES	PG9 Ab binder	NR2E3 ag-1	NR2E3 ag-2	NR1D1 modulator	PG9 binder conf	PGV04 Ab binding	NR1D1 mod conf	RORg DNA counter	others
COC(=O)c1ccc(NC(=O)c2ccc3nc(C)sc3c2)cc1	29	n	n	39	32	49	18	x
CCc1cc2cc(C(=O)N3CCN(Cc4ccccc4)CC3)sc2s1	n	n	n	n	x	x	x	x
COc1cccc(-c2cc(C(F)(F)F)n3ncc(C(=O)NCC4CCCO4)c3n2)c1 (stereo not given)	n	n	n	n	x	x	x	x
COc1ccc(-n2nc(C(=O)NCC(=O)NCc3ccc(F)cc3)c3ccccc3c2=O)cc1OC	28	n	n	54	34	49	39	n
COc1ccc(NC(=O)NNC(=O)COc2ccc3cc(Br)ccc3c2)c(OC)c1	61	n	n	118	63	74	111	n
CCOC(=O)N1CCC(NC(=O)c2ccc3c(c2)sc2nc(-c4ccccc4)cn23)CC1	21	n	n	63	21	38	41	x
N#Cc1ccsc1NC(=O)COC(=O)c1cc(Br)ccc1O	34	n	n	48	38	60	32	n
CCOc1ccc(S(=O)(=O)Nc2nc3ccccc3nc2-n2ccc(=NC(=O)c3ccccc3C)cc2)cc1	40	n	n	39	32	65	59	n
CCCOc1ccc2cc(C(=O)NCc3ccccc3)c(=O)oc2c1	11	n	n	70	38	56	29	x
CC(=O)Nc1sc(C)c(C)c1C(=O)OCC(=O)NCc1ccc(F)cc1	9.3	n	n	17	13	19	16	x
C#CCNC(=O)C[C@H]1C[C@@]2(C(=O)OC)C(=C[C@H](COCc3ccccc3)O[C@@H]2C)N(Cc2ccccc2)C1=O	x	x	x	n	x	x	x	x
S=C(NCc1ccc(Cl)cc1)OC1CCC12CCC(c1ccccc1)CC2 (stereo not given)	x	x	x	n	x	x	x	x
CCOc1ccc2nc(SCC(=O)Nc3cc(C)on3)c(C)cc2c1	28	n	n	58	33	51	n	x
CC(C)Nc1nc(-c2ccncc2)nc(-c2ccccc2)c1C#N	9.1	n	n	40	43	61	n	x
O=C(CSc1nnc(-c2ccc3c(c2)OCO3)n1-c1ccccc1)c1ccc(Cl)cc1	n	n	n	n	x	x	x	x
CCOC(=O)c1cccc(Nc2ncnc3ccc(C)cc23)c1	n	n	n	n	x	x	x	x
COc1cccc2cc(C(=O)NCc3ccc(Cl)cc3)c(=N)oc12	n	n	n	n	x	x	x	x
CCOc1cccc2cc(C(=O)NCc3ccccc3)c(=N)oc12	x	n	n	x	x	x	x	x
CCn1c2ccccc2c2cc(NC(=O)COC(=O)c3ccccc3F)ccc21	28	n	n	25	33	56	23	x
NS(=O)(=O)c1ccc(CCNC(=O)CCCCCn2c(=S)[nH]c3ccc(Br)cc3c2=O)cc1	30	n	n	41	28	26	n	x	PG9 binder DR=n;PGV04 binding DR=n;PG126 DR counter=n
O=c1c2[nH]c3ccc(Cl)cc3c2ncn1CCN1CCCCC1	n	n	n	n	x	x	x	x
CCOC(=O)C1(C(=O)OCC)Cc2c([nH]c3ccccc23)[C@]2(N1)C(=O)N(C)c1ccc(Br)cc12	x	x	x	n	x	x	x	x
O=C(NC1CCCCN(Cc2cccc(Cl)c2)C1=O)c1ccc(COc2ccccc2)cc1 (stereo not given)	x	x	x	n	x	x	x	x
COc1ccc2cc(OCC(=O)NNC(=O)Nc3ccc(OC)c(OC)c3)ccc2c1	n	n	n	n	x	x	x	x
COc1ccc2cc(OCC(=O)NNC(=O)Nc3ccc(F)cc3)ccc2c1	23	n	n	42	34	45	35	3.1
SMILES	PG9 Ab binder	NR2E3 ag-1	NR2E3 ag-2	NR1D1 modulator	PG9 binder conf	PGV04 Ab binding	NR1D1 mod conf	RORg DNA counter	others
O=C(COC(=O)c1sc2ccccc2c1Cl)Nc1ncc(Cl)cc1Cl	21	n	n	52	22	45	36	n
CCOc1ccc(C(=O)Nc2nc(C)c(C(=O)OC)s2)cc1	12	n	n	50	38	71	81	n
O=C(COC(=O)c1cc(Br)ccc1O)Nc1cccnc1Cl	38	n	n	66	13	31	39	n
Cc1sc2ncnc(N3CCC(C(=O)Nc4ccc(C#N)cc4)CC3)c2c1C	15	n	n	27	16	10	19	x	PG9 binder DR=n;PGV04 binding DR=8.4;PG126 DR counter=8.7
Cc1cccc(CS(=O)(=O)c2ncc(Cl)c(C(=O)Nc3nnc(C(C)C)s3)n2)c1	x	n	n	x	x	x	x	x
COc1ccc(C2C(C(=O)Nc3ccc(Cl)cc3)CCC(=O)N2c2ccc(OC)cc2)cc1 (stereo not given)	x	x	x	n	x	x	x	x
Cc1cc(OCC(=O)Nc2cccnc2)c2c(C)c(C)c(=O)oc2c1	15	n	n	19	14	16	n	x
Cc1c(C#N)c(N)nc2c3c(sc12)NC(=O)CC3c1ccc(Cl)cc1 (stereo not given)	18	n	n	65	16	33	45	n
CCOC(=O)[C@]12CCCCC/C=C\1N(Cc1ccc(OC)cc1)C(=O)[C@H]2CC(=O)N1CCN(C(=O)C2CC2)CC1	x	x	x	n	x	x	x	x
COC(=O)[C@]12C[C@H](CC(=O)NCC34CC5CC(CC(C5)C3)C4)C(=O)N(Cc3ccco3)C1=C[C@H](C(C)(C)C)O[C@@H]2C	x	x	x	n	x	x	x	x
C=CC[n+]1c(-c2ccc(Cl)cc2Cl)csc1Nc1c(C)n(C)n(-c2ccccc2)c1=O	n	n	n	n	x	x	x	x
O=C(COc1ccc([N+](=O)[O-])cc1)N(Cc1ccccc1)Cc1ccccc1	n	n	n	n	x	x	x	x
CC1(C)[C@H]2CC[C@]1(C)C(=O)C2	x	x	x	n	x	x	x	x
COC(=O)c1sc(NC(=O)c2ccncc2)nc1C	n	n	n	n	x	x	x	x
CC[C@H](CCCc1ccc(OC)cc1)CCC(=O)N1CCOCC1	x	x	x	n	x	x	x	x
